PMC2577561 (Bioorganic & medicinal chemistry, 2008)
Values joined by “and” are separate entries in the source; they are usually repeats but may differ in a detail not shown here. Identical values can stand only once.

How the values were obtained:
[1] = test system: cholera toxin-induced intestinal fluid secretion; conditions: in vivo; cited from earlier work
[2] = cited from earlier work
CFTR = conditions: read-out: IC50, block of CFTR chloride conductance; full block; cited from earlier work
[3] = Solubility in phosphate buffered saline by LC/MS; assay type: physicochemical; conditions: for Increase of water solubility compared with CFTRinh-172: in saline
Outline: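 Saturated solution made by adding DMSO stock to phosphate buffered saline (final DMSO 2%). Sonicated 5 min at 25 °C, shaken 1 h at room temperature, then centrifuged at 15 000 rpm for 1 h. Supernatant quantified by LC/MS peak area against per-compound standard curves (1–15 or 1–100 μM, linear r > 0.998).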

MDCK cell model = conditions: cited from earlier work
FRT cells = assay: Cytotoxicity, crystal violet staining; assay type: cell-based; conditions: 50 μM, 48 h, crystal violet staining vs vehicle-treated cultures
Outline: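 Confluent FRT monolayers exposed to test compound for 2 days, washed 3 times, fixed for 30 min and stained with 0.5% crystal violet for 10 min. Dye extracted in Sorenson's buffer (0.1 M sodium citrate, 50% ethanol, pH 4.2) and read at 650 nm absorbance. Percent staining from 8 wells per test, referenced to cell-free blanks and vehicle-treated cells.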

human wildtype CFTR = human wildtype CFTR (Homo sapiens, UniProt P13569); assay: Short-circuit current measurement of CFTR inhibition; assay type: cell-based; conditions: for CFTR inhibition activity (in words): short-circuit current, statements in running text; for IC50 (μM) / IC50: FRT cells expressing human wildtype CFTR; for IC50: IC50 (μM)
Outline: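 FRT cells stably expressing human wildtype CFTR, grown on 1 cm2 filters to >1,000 Ω.cm2. Basolateral membrane permeabilized with amphotericin B (250 μg/ml, 30 min). Basolateral buffer in mM: 130 NaCl, 10 Na-HEPES, 10 glucose, pH 7.3. Apical side had 65 mM NaCl swapped for gluconate, giving a Cl− gradient. 37 °C, 95% O2/5% CO2. CFTR activated with 100 μM CPT-cAMP, then inhibitor added at stepped concentrations. Voltage-clamped apical current recorded; IC50 fitted.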

[4] = Table 1, variations in Rings A and C
[5] = Table 2, variations in Ring B and Linkers 1 and 2

Sequence of human wildtype CFTR (P13569 whole entry): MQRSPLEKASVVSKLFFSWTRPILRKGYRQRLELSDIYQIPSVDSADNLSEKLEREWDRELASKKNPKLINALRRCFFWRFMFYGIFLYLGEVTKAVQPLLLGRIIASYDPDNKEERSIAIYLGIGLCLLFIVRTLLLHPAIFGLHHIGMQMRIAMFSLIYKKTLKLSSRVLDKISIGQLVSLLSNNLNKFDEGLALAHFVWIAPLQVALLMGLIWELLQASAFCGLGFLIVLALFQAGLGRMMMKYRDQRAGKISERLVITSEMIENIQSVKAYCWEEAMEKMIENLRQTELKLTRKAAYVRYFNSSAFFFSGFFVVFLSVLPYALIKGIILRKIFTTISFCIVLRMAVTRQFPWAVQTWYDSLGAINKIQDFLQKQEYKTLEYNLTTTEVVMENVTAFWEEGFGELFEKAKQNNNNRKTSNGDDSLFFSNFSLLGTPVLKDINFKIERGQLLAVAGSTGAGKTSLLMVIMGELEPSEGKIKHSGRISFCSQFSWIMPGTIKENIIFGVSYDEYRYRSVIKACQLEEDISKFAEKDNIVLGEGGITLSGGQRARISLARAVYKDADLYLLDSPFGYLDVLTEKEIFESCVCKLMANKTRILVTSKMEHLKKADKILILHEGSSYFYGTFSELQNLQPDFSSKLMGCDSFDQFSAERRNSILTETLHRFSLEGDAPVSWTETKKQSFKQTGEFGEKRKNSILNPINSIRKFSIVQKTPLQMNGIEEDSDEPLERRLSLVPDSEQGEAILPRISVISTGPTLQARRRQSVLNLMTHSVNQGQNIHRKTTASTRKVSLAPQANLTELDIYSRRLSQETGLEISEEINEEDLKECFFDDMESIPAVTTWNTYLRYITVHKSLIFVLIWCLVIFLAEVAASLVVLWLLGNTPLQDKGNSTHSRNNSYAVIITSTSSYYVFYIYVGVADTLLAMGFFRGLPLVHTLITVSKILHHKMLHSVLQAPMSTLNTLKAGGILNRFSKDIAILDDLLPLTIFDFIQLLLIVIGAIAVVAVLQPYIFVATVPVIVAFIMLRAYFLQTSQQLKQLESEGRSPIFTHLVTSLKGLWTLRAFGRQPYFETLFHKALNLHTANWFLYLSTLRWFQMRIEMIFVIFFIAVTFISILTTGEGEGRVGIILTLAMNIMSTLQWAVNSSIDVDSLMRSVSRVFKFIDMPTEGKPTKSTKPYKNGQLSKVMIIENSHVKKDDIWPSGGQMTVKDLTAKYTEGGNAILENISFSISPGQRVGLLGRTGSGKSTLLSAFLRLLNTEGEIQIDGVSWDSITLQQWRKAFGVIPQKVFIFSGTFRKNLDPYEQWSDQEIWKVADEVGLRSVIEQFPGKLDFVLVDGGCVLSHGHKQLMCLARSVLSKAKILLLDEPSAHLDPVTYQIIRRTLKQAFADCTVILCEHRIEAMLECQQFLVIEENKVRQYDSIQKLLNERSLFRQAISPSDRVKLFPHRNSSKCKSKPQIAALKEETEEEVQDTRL

SMILES: O=C(O)c1ccc(/C=C2\SC(=S)N(c3cccc(C(F)(F)F)c3)C2=O)cc1 [Compound 5, 4-[[4-Oxo-2-thioxo-3-[3-(trifluoromethyl)phenyl]-5-thiazolidinylidene]methyl]benzoic acid]
- Cholera toxin-induced intestinal fluid secretion [1]: efficacy in reducing cholera toxin-induced intestinal fluid secretion
- Excretion and metabolism (in words) [2]: renal excretion with minimal metabolism
- Toxicity (in words) [2]: low toxicity
- IC50 (CFTR): < 0.5 µM

SMILES: O=C1/C(=C/c2ccc(-c3nn[nH]n3)cc2)SC(=S)N1c1cccc(C(F)(F)F)c1 [Compound 6, 5-[[4-(2H-Tetrazol-5-yl)phenyl]methylene]-2-thioxo-3-[3-(trifluoromethyl)phenyl]-4-thiazolidinone]
- Increase of water solubility compared with CFTRinh-172 ([3]; listed as Tetrazolo-172): > 10 fold and 11 fold
- Prevention of cyst formation (MDCK cell model): substantially better than by CFTRinh-172
- % Cell viability (FRT cells): reduced

SMILES: O=C(O)c1ccc(/C=C2\SC(=S)N(c3ccc(F)c(C(F)(F)F)c3)C2=O)cc1 [Compound 8]
- CFTR inhibition activity (in words) (human wildtype CFTR): intermediate activity

SMILES: O=C(O)c1cccc(/C=C2\SC(=S)N(c3ccc(F)c(C(F)(F)F)c3)C2=O)c1 [Compound 11]
- CFTR inhibition activity (in words) (human wildtype CFTR): intermediate activity

SMILES: Cc1cccc(N2C(=O)/C(=C/c3ccc(C(=O)O)cc3)SC2=S)c1 [Compound 12]
- CFTR inhibition activity (in words) (human wildtype CFTR): less active

SMILES: O=C1/C(=C/c2cc(Br)c(O)c(Br)c2)SC(=S)N1c1cccc(C(F)(F)F)c1 [Compound 14]
- CFTR inhibition activity (in words) (human wildtype CFTR): modest inhibition activity

SMILES: O=C1/C(=C/c2cc(Br)c(O)c(Br)c2O)SC(=S)N1c1cccc(C(F)(F)F)c1 [Compound 15]
- CFTR inhibition activity (in words) (human wildtype CFTR): modest inhibition activity

SMILES: Cc1c(N2C(=O)/C(=C/c3ccc(C(=O)O)cc3)SC2=S)cccc1C(F)(F)F [Compound 18, 4-[[4-Oxo-2-thioxo-3-[2-methyl-3-(trifluoromethyl)phenyl]-5-thiazolidinylidene]methyl] benzoic acid]
- % Cell viability (FRT cells): reduced

SMILES: O=C(O)c1ccc(/C=C2\SC(=S)N(c3ccc(Cl)c(C(F)(F)F)c3)C2=O)cc1 [Compound 24]
- CFTR inhibition activity (in words) (human wildtype CFTR): greatly reduced activity

SMILES: O=C(O)c1ccc(/C=C2\SC(=S)N(c3cc(C(F)(F)F)ccc3Cl)C2=O)cc1 [Compound 30]
- CFTR inhibition activity (in words) (human wildtype CFTR): greatly reduced activity

SMILES: O=C(O)COc1cccc(/C=C2\SC(=S)N(c3cccc(C(F)(F)F)c3)C2=O)c1 [Compound 36]
- CFTR inhibition activity (in words) (human wildtype CFTR): substantially reduced CFTR inhibition

SMILES: O=C1/C(=C/c2ccc(O)c(O)c2)SC(=S)N1c1cccc(C(F)(F)F)c1 [Compound 38]
- IC50 (μM) (human wildtype CFTR; [4]): Inactive

SMILES: COc1c(Br)cc(/C=C2\SC(=S)N(c3cccc(C(F)(F)F)c3)C2=O)c(O)c1Br [Compound 39]
- IC50 (μM) (human wildtype CFTR; [4]): Inactive

SMILES: COc1cc(Br)ccc1/C=C1\SC(=S)N(c2cccc(C(F)(F)F)c2)C1=O [Compound 40]
- IC50 (μM) (human wildtype CFTR; [4]): Inactive

SMILES: COc1ccc(/C=C2\SC(=S)N(c3cccc(C(F)(F)F)c3)C2=O)cc1 [Compound 41]
- IC50 (μM) (human wildtype CFTR; [4]): Inactive

SMILES: NC(=O)c1ccc(/C=C2\SC(=S)N(c3cccc(C(F)(F)F)c3)C2=O)cc1 [Compound 42]
- IC50 (μM) (human wildtype CFTR; [4]): Inactive

SMILES: O=C(NCCO)c1ccc(/C=C2\SC(=S)N(c3cccc(C(F)(F)F)c3)C2=O)cc1 [Compound 43]
- IC50 (μM) (human wildtype CFTR; [4]): Inactive

SMILES: NCCNC(=O)c1ccc(/C=C2\SC(=S)N(c3cccc(C(F)(F)F)c3)C2=O)cc1 [Compound 44]
- IC50 (μM) (human wildtype CFTR; [4]): Inactive

SMILES: CCOC(=O)c1ccc(/C=C2\SC(=S)N(c3cccc(C(F)(F)F)c3)C2=O)cc1 [Compound 45]
- IC50 (μM) (human wildtype CFTR; [4]): Inactive

SMILES: CC(=O)OCOC(=O)c1ccc(/C=C2\SC(=S)N(c3cccc(C(F)(F)F)c3)C2=O)cc1 [Compound 46]
- IC50 (μM) (human wildtype CFTR; [4]): Inactive

SMILES: O=C(O)c1ccc(/C=C2\SC(=S)N(Cc3cccc(C(F)(F)F)c3)C2=O)cc1 [Compound 47, 4-[[4-Oxo-2-thioxo-3-[(3-(trifluoromethyl)phenyl)methyl]-5-thiazolidinylidene]methyl] benzoic acid]
- IC50 (μM) (human wildtype CFTR; [5]): Inactive

SMILES: O=C(O)c1ccc(/C=C2\SC(=O)N(c3cccc(C(F)(F)F)c3)C2=O)cc1 [Compound 48, 4-[[3-[3-(trifluoromethyl)phenyl]-2,4-dioxo-5-thiazolidinylidene]methyl]benzoic acid]
- Increase of water solubility compared with CFTRinh-172 [3]: ~ 25 fold
- Reduction of CFTR inhibition potency compared with CFTRinh-172 (human wildtype CFTR; short-circuit current assays): 3.6 fold

SMILES: O=C(O)c1ccc(NC2=C(Cl)C(=O)N(c3cccc(C(F)(F)F)c3)C2=O)cc1 [Compound 50]
- CFTR inhibition activity (in words) (human wildtype CFTR): weak activity

SMILES: O=C(O)c1ccc(SC2CC(=O)N(c3cccc(C(F)(F)F)c3)C2=O)cc1 (stereo not drawn) [Compound 51, 4-[[2,5-dioxo-1-[3-(trifluoromethyl)phenyl]-3-pyrrolidinyl]thio]-benzoic acid]
- CFTR inhibition activity (in words) (human wildtype CFTR): moderate activity

SMILES: O=C(O)c1ccc(NC(=S)C2SC(=S)N(c3cccc(C(F)(F)F)c3)C2=O)cc1 (stereo not drawn) [Compound 52, 4-Oxo-[(3-trifluoromethyl)phenyl]-2-thioxo-N-[4-(carboxy)phenyl]-5-thiazolidinethio carboxamide]
- Water solubility (in words) [3]: highly water soluble

SMILES: O=C(O)c1ccc(NC(=S)C2SC(=S)N(c3cccc(C(F)(F)F)c3)C2=O)cc1O (stereo not drawn) [Compound 53, 4-Oxo-[(3-trifluoromethyl)phenyl]-2-thioxo-N-[(4-carboxy-3-hydroxy)phenyl]-5-thiazolidinethiocarboxamide]
- Water solubility (in words) [3]: highly water soluble
- IC50 (human wildtype CFTR; [5]): 11 µM

SMILES: O=C1C(C(=S)Nc2ccc(S(=O)(=O)O)cc2)SC(=S)N1c1cccc(C(F)(F)F)c1 (stereo not drawn) [Compound 54]
- IC50 (human wildtype CFTR; [5]): 25 µM

SMILES: O=C(O)c1ccc(Nc2nc(-c3cccc(C(F)(F)F)c3)cs2)cc1 [Compound 59]
- CFTR inhibition activity (in words) (human wildtype CFTR): weakly active

SMILES: O=C(O)c1cc(Nc2nc(-c3cccc(C(F)(F)F)c3)cs2)ccc1O [Compound 60]
- CFTR inhibition activity (in words) (human wildtype CFTR): weakly active

SMILES: O=C(O)c1ccc(Nc2nnc(-c3cccc(C(F)(F)F)c3)s2)cc1 [Compound 64, 4-[(5-(3-Trifluoromethylphenyl)-1,3,4-thiadiazol-2-yl)amino]-benzoic acid]
- IC50 (μM) (human wildtype CFTR; [5]): Inactive

SMILES: O=C(O)c1ccc(-n2cc(-c3cccc(C(F)(F)F)c3)nn2)cc1 [Compound 68, 4-[4-[3-(trifluoromethyl)phenyl]-1H-1,2,3-triazol-1-yl]-benzoic acid]
- IC50 (μM) (human wildtype CFTR; [5]): Inactive

SMILES: O=C(O)c1ccc(-n2cc(-c3ccc(C(F)(F)F)cc3)nn2)cc1 [Compound 69]
- IC50 (μM) (human wildtype CFTR; [5]): Inactive
